“Also recorded” adds a separate entry of the source. Read-outs that look alike come from different tables or passages of the source.
How the values were obtained:
human NaCT = conditions: cited from earlier work
mouse NaCT = conditions: cited from earlier work
NaCT = conditions: cited from earlier work
NaCT/SLC13A5 [1] = molecular target: T1, NaCT/SLC13A5 (Homo sapiens, UniProt Q86YT5); experiment: Na+-coupled [14C]-citrate uptake in HepG2 cells; assay type: cell-based; conditions: for effect on Na+-dependent citrate uptake, compound present only during uptake: PF06761281 100 µM, BI01383298 10 µM; for maximal inhibition of citrate uptake: inhibitor present only during uptake; for reversibility of inhibition of SLC13A5: preincubation 30 min, then uptake
T1 sequence (Q86YT5 whole entry): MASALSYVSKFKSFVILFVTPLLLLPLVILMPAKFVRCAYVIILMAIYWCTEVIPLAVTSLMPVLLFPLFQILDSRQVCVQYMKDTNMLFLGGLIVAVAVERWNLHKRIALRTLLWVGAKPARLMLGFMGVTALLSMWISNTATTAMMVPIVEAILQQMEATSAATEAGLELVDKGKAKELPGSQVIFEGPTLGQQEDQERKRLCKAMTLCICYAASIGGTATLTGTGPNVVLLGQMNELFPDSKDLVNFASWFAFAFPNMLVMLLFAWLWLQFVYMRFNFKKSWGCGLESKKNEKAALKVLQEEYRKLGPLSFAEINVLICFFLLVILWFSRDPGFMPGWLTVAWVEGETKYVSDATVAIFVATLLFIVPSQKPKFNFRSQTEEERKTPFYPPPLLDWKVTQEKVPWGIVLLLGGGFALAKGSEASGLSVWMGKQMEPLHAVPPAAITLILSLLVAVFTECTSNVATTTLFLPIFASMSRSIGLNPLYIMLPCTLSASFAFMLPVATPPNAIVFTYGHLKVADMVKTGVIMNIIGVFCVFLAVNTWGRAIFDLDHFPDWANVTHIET
How it was run: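 HepG2 cells seeded at 4 × 10^5/well and assayed 48 h later. [14C]-citrate uptake measured for 30 min at 37°C in NaCl buffer pH 7.5 (Hepes/Tris), with or without 10 mM LiCl. Inhibitor either co-incubated during uptake, or preincubated 30 min and washed twice before inhibitor-free uptake. Recovery runs: 10 µM for 30 min in buffer or medium, washed, then held 0, 30 or 60 min (buffer) or 0 or 24 h (medium). Na+-free NMDG-Cl uptake subtracted; values protein-normalized (BCA).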

NaCT/SLC13A5 [2] = molecular target: T1, NaCT/SLC13A5; experiment: [14C]-citrate uptake in HEK293FT cells with ectopic expression of human SLC13A5; assay type: cell-based
How it was run: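 Human SLC13A5 (CMV plasmid) was transiently expressed in HEK293FT cells by Lipofectamine-3000, assay 48 h post-transfection. Cells were preincubated 30 min in NaCl buffer (Hepes/Tris, pH 7.5) with the test compound (10 µM or a concentration series), washed twice, then given [14C]-citrate (2 µM) for 30 min at 37 °C without inhibitor. NMDG (Na+-free) uptake was subtracted and values normalised to protein. IC50 came from the dose-response.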

mouse NaCT/Slc13a5 = molecular target: T2, mouse NaCT/Slc13a5 (Mus musculus, UniProt Q67BT3); experiment: [14C]-citrate uptake in HEK293FT cells with ectopic expression of mouse Slc13a5; assay type: cell-based
T2 sequence (Q67BT3 1-572): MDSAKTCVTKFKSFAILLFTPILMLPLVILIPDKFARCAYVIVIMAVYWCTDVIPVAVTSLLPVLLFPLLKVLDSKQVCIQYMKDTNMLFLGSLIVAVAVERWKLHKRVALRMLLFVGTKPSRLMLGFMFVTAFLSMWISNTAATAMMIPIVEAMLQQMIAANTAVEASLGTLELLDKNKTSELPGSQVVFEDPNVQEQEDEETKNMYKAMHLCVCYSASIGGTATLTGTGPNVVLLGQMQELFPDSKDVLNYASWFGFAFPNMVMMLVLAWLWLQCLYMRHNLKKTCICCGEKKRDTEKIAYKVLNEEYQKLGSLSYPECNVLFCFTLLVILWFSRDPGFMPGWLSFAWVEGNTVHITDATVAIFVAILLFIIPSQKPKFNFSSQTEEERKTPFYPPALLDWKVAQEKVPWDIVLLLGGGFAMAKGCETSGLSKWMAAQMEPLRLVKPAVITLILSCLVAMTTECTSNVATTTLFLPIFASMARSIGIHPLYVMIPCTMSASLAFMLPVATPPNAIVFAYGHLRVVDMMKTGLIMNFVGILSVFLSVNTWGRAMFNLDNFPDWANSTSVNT
How it was run: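 Mouse Slc13a5 was transiently expressed in HEK293FT cells (CMV plasmid, Lipofectamine-3000) and assayed 48 h after transfection in NaCl buffer pH 7.5 without LiCl. Cells got a 30 min preincubation with 10 µM test compound or 100 µM reference NaCT inhibitor, two washes and 0 or 60 min recovery. Then 2 µM [14C]-citrate uptake ran 30 min, or with inhibitor co-present only during uptake. Na+-dependent uptake was normalised to protein.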

SLC5A8 = molecular target: T3, SLC5A8 (Homo sapiens, UniProt Q8N695); experiment: [14C]-nicotinate uptake in HepG2 cells; assay type: cell-based; conditions: 10 µM, 30 min preincubation, washed, NaCl buffer pH 7.5
T3 sequence (Q8N695 1-610): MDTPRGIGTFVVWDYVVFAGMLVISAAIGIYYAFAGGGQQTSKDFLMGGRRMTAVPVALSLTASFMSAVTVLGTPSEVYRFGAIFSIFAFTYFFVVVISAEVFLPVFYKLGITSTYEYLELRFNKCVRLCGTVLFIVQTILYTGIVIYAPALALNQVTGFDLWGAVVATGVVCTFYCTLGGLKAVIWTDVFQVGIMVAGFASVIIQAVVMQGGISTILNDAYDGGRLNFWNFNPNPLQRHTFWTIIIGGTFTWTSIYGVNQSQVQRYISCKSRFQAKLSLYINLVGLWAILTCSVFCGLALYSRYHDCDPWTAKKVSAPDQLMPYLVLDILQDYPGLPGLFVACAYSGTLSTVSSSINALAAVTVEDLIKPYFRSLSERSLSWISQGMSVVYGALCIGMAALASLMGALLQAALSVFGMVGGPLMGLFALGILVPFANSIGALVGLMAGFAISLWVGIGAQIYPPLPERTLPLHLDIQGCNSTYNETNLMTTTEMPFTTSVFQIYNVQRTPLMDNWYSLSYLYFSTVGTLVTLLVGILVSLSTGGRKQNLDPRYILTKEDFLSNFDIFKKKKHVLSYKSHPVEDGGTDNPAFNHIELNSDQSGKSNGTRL
How it was run: (§1)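 HepG2 cells, 48 h after seeding, were preincubated 30 min with 10 µM test compound and washed; substrate uptake followed without inhibitor. [14C]-nicotinate and [3H]-arginine were run in NaCl buffer pH 7.5, and [3H]-glutamine and [3H]-tryptophan in NMDG buffer pH 7.5, each for 15 min. [14C]-lactate was run in NMDG buffer pH 6 for 3 min. Uptake was normalised to protein and compared with untreated control.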

SLC6A14 = molecular target: T4, SLC6A14 (Homo sapiens, UniProt Q9UN76); experiment: [3H]-arginine uptake in HepG2 cells; assay type: cell-based; conditions: 10 µM, 30 min preincubation, washed, NaCl buffer pH 7.5
T4 sequence (Q9UN76 1-642): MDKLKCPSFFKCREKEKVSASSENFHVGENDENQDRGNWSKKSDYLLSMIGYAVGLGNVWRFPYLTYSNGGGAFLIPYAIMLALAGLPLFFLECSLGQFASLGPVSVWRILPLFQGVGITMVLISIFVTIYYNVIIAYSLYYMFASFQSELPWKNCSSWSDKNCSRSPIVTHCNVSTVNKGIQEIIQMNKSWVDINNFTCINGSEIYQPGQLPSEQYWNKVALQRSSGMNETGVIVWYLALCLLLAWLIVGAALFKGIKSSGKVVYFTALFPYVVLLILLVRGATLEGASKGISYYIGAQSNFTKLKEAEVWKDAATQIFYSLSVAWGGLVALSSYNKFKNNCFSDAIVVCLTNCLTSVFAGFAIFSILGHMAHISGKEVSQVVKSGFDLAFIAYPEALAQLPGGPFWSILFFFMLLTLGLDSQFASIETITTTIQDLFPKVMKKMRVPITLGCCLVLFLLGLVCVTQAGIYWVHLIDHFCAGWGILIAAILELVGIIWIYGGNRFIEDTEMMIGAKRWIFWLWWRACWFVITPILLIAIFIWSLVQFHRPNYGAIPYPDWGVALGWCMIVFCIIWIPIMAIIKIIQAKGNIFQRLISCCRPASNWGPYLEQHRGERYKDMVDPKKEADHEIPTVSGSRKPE
How it was run: as §1

SLC7A5 = SLC7A5 (Homo sapiens, UniProt Q01650); experiment: [3H]-glutamine and [3H]-tryptophan uptake in HepG2 cells; assay type: cell-based; conditions: 10 µM, 30 min preincubation, washed, NMDG buffer pH 7.5
Chain of SLC7A5 (Q01650 whole entry): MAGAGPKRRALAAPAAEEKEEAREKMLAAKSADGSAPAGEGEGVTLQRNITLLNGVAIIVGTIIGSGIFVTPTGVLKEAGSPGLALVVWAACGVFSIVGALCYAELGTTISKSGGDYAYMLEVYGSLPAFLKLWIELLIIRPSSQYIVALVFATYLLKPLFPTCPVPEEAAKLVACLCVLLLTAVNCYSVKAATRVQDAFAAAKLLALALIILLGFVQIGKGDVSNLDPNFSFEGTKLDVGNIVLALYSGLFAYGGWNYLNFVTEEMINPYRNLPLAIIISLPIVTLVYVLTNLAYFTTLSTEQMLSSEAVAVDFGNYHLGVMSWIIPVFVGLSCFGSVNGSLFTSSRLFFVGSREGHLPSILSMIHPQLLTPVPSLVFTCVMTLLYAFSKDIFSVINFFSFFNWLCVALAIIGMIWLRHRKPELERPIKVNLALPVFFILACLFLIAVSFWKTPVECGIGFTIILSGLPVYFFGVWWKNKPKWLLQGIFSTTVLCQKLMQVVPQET
How it was run: as §1

MCTs = experiment: [14C]-lactate uptake in HepG2 cells; assay type: cell-based, human; conditions: 10 µM, 30 min preincubation, washed, NMDG pH 6
How it was run: as §1

HepG2 cells = experiment: Colony formation assay; assay type: cell-based, human; conditions: 5 and 10 µM, 10 days, culture medium with 0.5 mM citrate
How it was run: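 HepG2 cells were seeded at 5000 per well in six-well plates and grown for 10 days in normal medium supplemented with 0.5 mM citrate. The medium held 0.1% DMSO alone, or the test compound at 5 or 10 µM plus 0.1% DMSO, and was renewed every other day. Cells were washed in PBS, methanol-fixed and Giemsa-stained. Colonies were photographed, then the stain was extracted and quantified against the no-inhibitor control.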

[3] = HepG2, 10 µM, 30 min preincubation, washed, NaCl buffer pH 7.5

**Q.** Which IC50 (human NaCT; read-out: IC50 for NaCT-mediated citrate uptake, human NaCT) does the source give for `CC(C)(C)c1ccc(CC[C@@](O)(CC(=O)O)C(=O)O)cc1` [PF-06649298] here?
**A.** 400 to 10000 nM

**Q.** And the “species selectivity (mouse and human NaCTs)” value (mouse NaCT)?
**A.** no species selectivity

**Q.** For `CN(C)C(=N)N=C(N)N` [metformin], which “effect on expression of NaCT in HepG2 cells” value (NaCT) is on record?
**A.** suppresses the expression of NaCT

**Q.** With `O=C(NCc1ccc(F)cc1)C1CCN(S(=O)(=O)c2cc(Cl)cc(Cl)c2)CC1` [BI01383298, 1-(3,5-Dichlorophenylsulfonyl)-N-(4-fluorobenzyl)piperidine-4-carboxamide] as the compound, how does the “preincubation time at which maximal inhibition is evident” value (NaCT/SLC13A5 [1]; HepG2, 10 µM inhibitor, washed, uptake without inhibitor) read?
**A.** 30 min

**Q.** And the “Citrate (7 µM) uptake” value (NaCT/SLC13A5 [1]; [3])?
**A.** 88.2 ± 5.6 pmol/mg of protein/30 min

**Q.** And the “Citrate (7 µM) uptake, % Control” value (NaCT/SLC13A5 [1]; [3])?
**A.** 18 ± 1 % Control

**Q.** And the “IC50 lower in presence of Li+ than in its absence” value (NaCT/SLC13A5 [1]; HepG2, 30 min preincubation, inhibitor also present during uptake)?
**A.** 2 fold

**Q.** And the “inhibitory potency relative to PF06761281” value (NaCT/SLC13A5 [1]; HepG2, BI01383298 10 µM vs PF06761281 100 µM)?
**A.** at least 10 times

**Q.** And the “effect on Na+-dependent citrate uptake, compound present only during uptake” value (NaCT/SLC13A5 [1]; HepG2)?
**A.** inhibited

**Q.** And the “maximal inhibition of citrate uptake” value (NaCT/SLC13A5 [1]; HepG2, absence of Li+)?
**A.** ~60%

**Q.** What about the “maximal inhibition of citrate uptake” value (NaCT/SLC13A5 [1]; HepG2, presence of Li+) of the same compound?
**A.** ~60%

**Q.** What about the “increase in inhibitory potency with preincubation” value (NaCT/SLC13A5 [1]; HepG2, preincubated vs not preincubated, both in absence or presence of Li+) of the same compound?
**A.** ~10 fold

**Q.** And the IC50 (NaCT/SLC13A5 [1]; IC50 for human NaCT (summary), human NaCT, HepG2 and HEK293 cells)?
**A.** ~100 nM

**Q.** And the “type of inhibition of NaCT/SLC13A5” value (NaCT/SLC13A5 [1]; kinetic analysis, Eadie–Hofstee plot)?
**A.** non-competitive

**Q.** What about the “reversibility of inhibition of SLC13A5” value (NaCT/SLC13A5 [1]; washed) of the same compound?
**A.** irreversible

**Q.** And the IC50 (NaCT/SLC13A5 [2])?
**A.** 171 ± 51 nM

**Q.** And the “effect on human NaCT/SLC13A5 transporter activity” value (NaCT/SLC13A5 [2]; HEK293FT, 10 µM)?
**A.** complete inhibition

**Q.** And the “effect on mouse NaCT/Slc13a5” value (mouse NaCT/Slc13a5; 10 µM, 30 min preincubation, uptake without inhibitor)?
**A.** not affected; also recorded: not inhibited; also recorded: little or no inhibition

**Q.** And the “Nicotinate (8 µM) uptake” value (SLC5A8)?
**A.** 123 ± 4 pmol/mg of protein/15 min

**Q.** What about the “Nicotinate (8 µM) uptake, % Control” value (SLC5A8) of the same compound?
**A.** 100 ± 3 % Control

**Q.** And the “Arginine (5 µM) uptake” value (SLC6A14)?
**A.** 935 ± 51 pmol/mg of protein/15 min

**Q.** And the “Arginine (5 µM) uptake, % Control” value (SLC6A14)?
**A.** 101 ± 5 % Control

**Q.** What about the “Glutamine (5 µM) uptake” value (SLC7A5) of the same compound?
**A.** 306 ± 3 pmol/mg of protein/15 min

**Q.** What about the “Tryptophan (5 µM) uptake” value (SLC7A5) of the same compound?
**A.** 76 ± 3 pmol/mg of protein/15 min

**Q.** What about the “Tryptophan (5 µM) uptake, % Control” value (SLC7A5) of the same compound?
**A.** 95 ± 3 % Control

**Q.** And the “Lactate (3 µM) uptake” value (MCTs)?
**A.** 137 ± 7 pmol/mg of protein/3 min

**Q.** What about the “Lactate (3 µM) uptake, % Control” value (MCTs) of the same compound?
**A.** 97 ± 5 % Control

**Q.** And the “effect on HepG2 cell proliferation” value (HepG2 cells)?
**A.** decreased cell proliferation; also recorded: robust inhibition of cell proliferation; also recorded: does block the proliferation

**Q.** What about the IC50 (human NaCT; read-out: IC50 for human NaCT, ref Structural Genomics Consortium) of the same compound?
**A.** 25 to 60 nM

**Q.** And the “effect on mouse NaCT” value (mouse NaCT; ref Structural Genomics Consortium)?
**A.** no effect

**Q.** Which “lower affinity of human NaCT for citrate than mouse NaCT” value (human NaCT; kinetic experiments under identical conditions) does the source give for `O=C(O)CC(O)(CC(=O)O)C(=O)O` [citrate] here?
**A.** at least 30 fold

**Q.** What does the source list for `COc1ncc(C)cc1CC[C@@](O)(CC(=O)O)C(=O)O` [PF06761281, (2R)-2-Hydroxy-2-[2-(2-methoxy-5-methyl-3-pyridinyl)ethyl]succinic acid]?
**A.** effect on Na+-dependent citrate uptake, compound present only during uptake (NaCT/SLC13A5 [1]; HepG2): inhibited; reversibility of inhibition of SLC13A5 (NaCT/SLC13A5 [1]; washed): at least partly reversible; effect on activity of mouse NaCT/Slc13a5 (mouse NaCT/Slc13a5; 100 µM): able to inhibit; inhibitory potency for mouse NaCT/Slc13a5 compared with human NaCT/SLC13A5 (mouse NaCT/Slc13a5; 100 µM): greater than for human NaCT/SLC13A5; increase in inhibitor potency over PF-06649298 (human NaCT; optimized derivative): ~4 fold

From article PMC7657661 (Biochemical Journal, 2020)
